Measurements from ChEMBL document CHEMBL1154485, “Novel 2-aryl-naphtho[1,2-d]oxazole derivatives as potential PTP-1B inhibitors showing antihyperglycemic activities” (Eur J Med Chem, 2009).

Assays:
Rattus norvegicus [1] = experiment: Antihyperglycemic activity against sucrose-loaded Charles-Foster Wistar albino rat assessed as reduction in blood glucose at 100 mg/kg, po administered 30 mins before sucrose challenge relative to control; assay type: functional; set-up: scale not given: the % may be the effect or the level left
Procedure, shortened: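 Male Charles Foster/Wistar rats, 160 ± 20 g, fasted 16 h, selected at 60e80 mg/dl glucose, groups of 5-6. Compound given orally at 100 mg/kg in 1.0% gum acacia; sucrose 10.0 g/kg orally 30 min later. Glucose read by glucometer at 30-120 min. Percent activity derived from AUC versus vehicle.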

[2] = target: T1, Tyrosine-protein phosphatase non-receptor type 1 (Homo sapiens, UniProt P18031); experiment: Inhibition of PTP1B assessed as residual enzyme activity
T1 sequence (P18031 whole entry): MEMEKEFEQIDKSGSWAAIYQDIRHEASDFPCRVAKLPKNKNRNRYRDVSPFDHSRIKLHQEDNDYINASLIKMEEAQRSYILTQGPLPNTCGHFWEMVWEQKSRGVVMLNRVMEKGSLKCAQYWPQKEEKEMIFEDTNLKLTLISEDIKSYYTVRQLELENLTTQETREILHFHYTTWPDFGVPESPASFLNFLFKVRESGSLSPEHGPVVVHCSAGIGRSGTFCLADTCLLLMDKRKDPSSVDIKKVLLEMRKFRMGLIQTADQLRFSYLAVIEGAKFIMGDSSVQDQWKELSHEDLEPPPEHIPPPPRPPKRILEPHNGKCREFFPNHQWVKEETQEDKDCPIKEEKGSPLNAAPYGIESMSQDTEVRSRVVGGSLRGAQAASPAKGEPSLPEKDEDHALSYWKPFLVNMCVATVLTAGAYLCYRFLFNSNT
Procedure, shortened: (§1)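 PTP-1B pre-incubated 10 min with compound, with or without 0.01% Triton X-100. Reaction: 10 mM pNPP in 50 mM HEPES pH 7.0 with 1 mM DTT and 2 mM EDTA, 30 min at 37 °C. Stopped with 0.1 N NaOH, p-nitrophenolate read at 410 nm (ε 1.78×10⁴ M⁻¹cm⁻¹). Single-concentration screen was the mean of three independent sets. Sodium orthovanadate served as standard.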

[3] = target: T1, Tyrosine-protein phosphatase non-receptor type 1; experiment: Inhibition of PTP1B assessed as residual enzyme activity in presence of Triton X-100; procedure, shortened: as §1
Rattus norvegicus [4] = experiment: Antihyperglycemic activity against sucrose-challenged streptozotocin-induced fasted Sprague-Dawley rat assessed as reduction in blood glucose at 100 mg/kg, po administered 30 mins before sucrose challenge measured after 5 hrs post sucrose dose relative to control; assay type: functional; set-up: scale not given: the % may be the effect or the level left
Procedure, shortened: (§2)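 Male Sprague Dawley rats, 160 ± 20 g, overnight fasted, given streptozotocin 45 mg/kg i.p. in citrate buffer pH 4.5. Rats at 144-270 mg/dl glucose after 48 h were used, 5-6 per group. Oral dose 100 mg/kg in 1.0% gum acacia, sucrose 2.5 g/kg 30 min later. Glucose read at 30-300 min and 24 h. Activity derived from AUC versus control.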

Rattus norvegicus [5] = experiment: Antihyperglycemic activity against sucrose-challenged streptozotocin-induced fasted Sprague-Dawley rat assessed as reduction in blood glucose at 100 mg/kg, po administered 30 mins before sucrose challenge measured after 24 hrs post sucrose dose relative to control; assay type: functional; set-up: scale not given: the % may be the effect or the level left; procedure, shortened: as §2
Mus musculus [6] = species on record: Mus musculus; experiment: Antihyperglycemic activity against C57BL/KsBom db/db type 2 diabetic mouse model assessed as decrease in postprandial blood glucose level on day 3 by OGTT relative to control; assay type: functional; set-up: concentration or dose not given beside the values
Mus musculus [7] = species on record: Mus musculus; experiment: Antihyperglycemic activity against C57BL/KsBom db/db type 2 diabetic mouse model assessed as decrease in postprandial blood glucose level on day 6 by OGTT relative to control; assay type: functional; set-up: scale not given: the % may be the effect or the level left
Procedure, shortened: (§3)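 Male and female C57BL/KsBom-db mice, 12e18 weeks, 40e50 g, ten used, vehicle 1.0% gum acacia. Day 6 postprandial protocol: glucose read at -0.5 and 0 h, then at 1, 2, 3, 4 and 6 h after dosing. Day 10 OGTT: overnight fast, drug given at -30 min, glucose 3 g/kg at 0 min, glucose read at 30-120 min.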

Mus musculus [8] = species on record: Mus musculus; experiment: Antihyperglycemic activity against C57BL/KsBom db/db type 2 diabetic mouse model assessed as decrease in postprandial blood glucose level on day 10 by OGTT relative to control; assay type: functional; set-up: scale not given: the % may be the effect or the level left; procedure, shortened: as §3
Mus musculus [9] = experiment: Antidyslipidemic activity in C57BL/KsBom db/db diabetic mouse assessed as reduction in plasma triglyceride level at 100 mg/kg, po; assay type: functional; set-up: scale not given: the % may be the effect or the level left
Procedure, shortened: (§4)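 Male and female C57BL/KsBom-db mice, 12e18 weeks, 40e50 g, ten per experiment, housed by sex at 23 °C on a 12/12 h cycle. Test drug given orally at 100 mg/kg in gum acacia (1.0%); vehicle controls received gum acacia only. Dosing ran 10 days. Effects on triglyceride, cholesterol and HDL are reported as % change.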

Mus musculus [10] = experiment: Antidyslipidemic activity in C57BL/KsBom db/db diabetic mouse assessed as reduction in plasma cholesterol level at 100 mg/kg, po; assay type: functional; set-up: scale not given: the % may be the effect or the level left; procedure, shortened: as §4
Mus musculus [11] = experiment: Antidyslipidemic activity in C57BL/KsBom db/db diabetic mouse assessed as increase in high-density lipoprotein cholesterol level at 100 mg/kg, po; assay type: functional; procedure, shortened: as §4

IC50 [2] [µM] | Ki [2] [µM] | IC50 [3] [µM] | Ki [3] [µM] | Compound | Activity (Rattus norvegicus [1]) [%] | Activity (Rattus norvegicus [4]) [%] | Activity (Rattus norvegicus [5]) [%] | Activity (Mus musculus [6]) [%] | other results
 |  |  |  | O=C(O)COc1ccc(-c2nc3c(ccc4ccccc43)o2)cc1 | 4.6 |  |  |  | 
5.71 | 34.2 | 5.7 | 37 | c1ccc2c(c1)ccc1oc(-c3ccc(OCCN4CCCC4)cc3)nc12 | 8.7 |  |  |  | 
 |  |  |  | c1ccc2c(c1)ccc1oc(-c3ccc(OCCCN4CCCCC4)cc3)nc12 | 25 | 13.4 | 11.2 |  | 
 |  |  |  | c1ccc2c(c1)ccc1oc(-c3ccc(OCCCN4CCCC4)cc3)nc12 | 17.2 | 12.6 | 12.9 |  | 
 |  |  |  | COc1ccc(NCCCOc2ccc(-c3nc4c(ccc5ccccc54)o3)cc2)cc1 | 11.8 |  |  |  | 
 |  |  |  | CCCCN(C)CCCOc1ccc(-c2nc3c(ccc4ccccc43)o2)cc1 | 14.7 | 7.8 | 9.2 |  | 
 |  |  |  | CCOC(=O)COc1ccc(-c2nc3c(ccc4ccccc43)o2)cc1 | 11.4 |  |  |  | 
 |  |  |  | O=C(O)CCCOc1ccc(-c2nc3c(ccc4ccccc43)o2)cc1 | 5.8 |  |  |  | 
 |  |  |  | Oc1ccc(-c2nc3c(ccc4ccccc43)o2)cc1 | 10.8 |  |  |  | 
3.4 | 40.5 | 3.36 | 41 | CCN(CC)CCCOc1ccc(-c2nc3c(ccc4ccccc43)o2)cc1 | 20.5 | 11.5 | 13.6 | 10.8 | 
 |  |  |  | ClCCCOc1ccc(-c2nc3c(ccc4ccccc43)o2)cc1 | 7.4 |  |  |  | 
1.9 | 27.5 | 1.86 | 27.1 | c1ccc2c(c1)ccc1oc(-c3ccc(OCCN4CCCCC4)cc3)nc12 | 26.9 | 16.4 | 15.7 | 10.4 | 
4.6 | 35 | 4.55 | 35.5 | CCN(CC)CCOc1ccc(-c2nc3c(ccc4ccccc43)o2)cc1 | 21.7 | 11.4 | 9.7 |  | 
 |  |  |  | CCCCCCCCNCCCOc1ccc(-c2nc3c(ccc4ccccc43)o2)cc1 | 15 |  |  |  | 
3.51 | 25.1 | 3.56 | 28.7 | CN(C)CCOc1ccc(-c2nc3c(ccc4ccccc43)o2)cc1 | 35.9 | 27.9 | 25.7 | 18.9 | Activity (Mus musculus [7]): 21.4%; Activity (Mus musculus [8]): 23.6%; Activity (Mus musculus [9]): 10.5%; Activity (Mus musculus [10]): 17.6%; Activity (Mus musculus [11]): 3%
3.5 | 34.1 | 3.52 | 36.3 | CN(C)CCCOc1ccc(-c2nc3c(ccc4ccccc43)o2)cc1 | 25.2 | 15.6 | 20.3 | 16.7 | 
2.5 | 44.4 | 2.52 | 41 | CCCCN(C)CCOc1ccc(-c2nc3c(ccc4ccccc43)o2)cc1 | 35.3 | 17.4 | 18.7 | 22.3 | Activity (Mus musculus [7]): 22.4%; Activity (Mus musculus [8]): 24.1%; Activity (Mus musculus [9]): 7.5%; Activity (Mus musculus [10]): 12.2%; Activity (Mus musculus [11]): 1.3%
 |  |  |  | CCOC(=O)CCCOc1ccc(-c2nc3c(ccc4ccccc43)o2)cc1 | 9.5 |  |  |  | 
 |  |  |  | CC(=O)Oc1ccc(-c2nc3c(ccc4ccccc43)o2)cc1 | 16.8 |  |  |  | 
 |  |  |  | Cc1ccc(NCCCOc2ccc(-c3nc4c(ccc5ccccc54)o3)cc2)cc1 | 17.2 | 14.6 | 15.2 |  | 
 |  |  |  | Cc1ccc(S(=O)(=O)NC(=O)NN2CC3CCCC3C2)cc1 (configuration not stated) [GLICLAZIDE] | 44.8 | 27.7 |  | 17.4 | 
 |  |  |  | COc1ccc(Cl)cc1C(=O)NCCc1ccc(S(=O)(=O)NC(=O)NC2CCCCC2)cc1 [GLYBURIDE] | 33.9 | 32.8 |  | 13.6 | 
 |  |  |  | CN(C)C(=N)NC(=N)N [METFORMIN] | 12.9 |  | 20.2 | 11.2 | 
